CCR6 antag: CCR6 (human) receptor antagonism; P51684; CHO-K1 CCR6 PathHunter beta-arrestin, luminescence, CCL20-stimulated; inhibition, % at 20 µM; actives 0.49% (n = 340,000); AID 493098;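 active = compounds whose inhibition of the agonist-driven luminescence signal at 20 µM reaches about 50%, limit read from the data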;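 also: cells stimulated with CCL20 at 14 nM final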
Target sequence (P51684 whole entry, looked up): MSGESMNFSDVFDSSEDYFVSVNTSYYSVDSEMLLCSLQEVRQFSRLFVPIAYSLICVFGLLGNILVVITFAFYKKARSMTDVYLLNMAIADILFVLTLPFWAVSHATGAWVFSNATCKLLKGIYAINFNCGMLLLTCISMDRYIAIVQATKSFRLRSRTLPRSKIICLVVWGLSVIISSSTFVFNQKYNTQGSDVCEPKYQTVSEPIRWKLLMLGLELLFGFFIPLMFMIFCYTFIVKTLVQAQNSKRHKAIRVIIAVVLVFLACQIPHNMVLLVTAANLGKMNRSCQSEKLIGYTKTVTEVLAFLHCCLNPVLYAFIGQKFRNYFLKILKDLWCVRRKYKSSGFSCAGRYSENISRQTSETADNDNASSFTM
CXCR6 inh: inhibitors of human CXCR6 receptor; actives 0.36% (n = 360,000); O00574; inhibition, % at 20 µM; CHO-K1 PathHunter CXCR6 beta-arrestin, luminescence; in the data active = inhibition above about 34%, passing the limit was not always enough;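 also: antagonist mode with CXCL16 agonist at 10 nM final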
Target sequence (O00574 whole entry, looked up): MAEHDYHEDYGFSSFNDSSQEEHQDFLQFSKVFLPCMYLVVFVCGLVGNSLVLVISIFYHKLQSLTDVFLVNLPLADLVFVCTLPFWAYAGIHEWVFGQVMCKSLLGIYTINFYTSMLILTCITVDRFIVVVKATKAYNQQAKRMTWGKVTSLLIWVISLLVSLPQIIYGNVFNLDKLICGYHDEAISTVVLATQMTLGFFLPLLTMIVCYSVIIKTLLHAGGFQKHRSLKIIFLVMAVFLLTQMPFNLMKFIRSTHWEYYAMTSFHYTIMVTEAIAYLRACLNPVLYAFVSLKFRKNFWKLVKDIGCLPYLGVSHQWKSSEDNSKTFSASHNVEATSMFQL
APJ ag: APJ receptor agonism | P35414 | CHO-K1 APJ PathHunter beta-arrestin, luminescence; 0% DMSO wells, 100% apelin | activation, % at 20 µM | actives 0.11% (n = 330,000) | AID 2520;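 active = activation more than six SD over the plate average, tested at 20 µM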
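Test system – PathHunter CHO-K1 APJ (AGTRL-1) beta-arrestin reporter cells · Input – 1000 cells/well · Compound – single test compound dose, 20 µM final, 1% DMSO · Times – compound stimulation 90 min at 25 °C, detection 60 min · Technique – beta-gal luminescence · Read-out basis – APJ–arrestin association signal · Control set – negative DMSO alone, positive Apelin-13 at 10 nM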
HTR2A ag: agonists of mouse serotonin 5-HT2A receptor (HTR2A); P35363; actives 0.66% (n = 360,000); CHO-K1 mHTR2A beta-arrestin complementation, luminescence; percent of 30 µM serotonin response; activation, % at 7.6 µM;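 active = activation above a run cutoff, the mean activation of all tested compounds plus 3 SD, cut at about 14% in these data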
APJ antagonist: APJ receptor antagonism. P35414. CHO-K1 APJ beta-arrestin complementation, luminescence. inhibition, % at 20 µM. actives 0.32% (n = 330,000);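 active = inhibition above about 40% at 20 µM, limit read from the data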;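 also: cells challenged with 10 nM apelin-13 agonist together with compound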
EBI2 block: EBI2 (human) antagonism; EBI2 beta-arrestin recruitment, luminescence, 7a,25-OHC stimulated; inhibition, % at 5 µM; actives 0.81% (n = 360,000); AID 651636; in the data active = inhibition above about 38%;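 also: enzyme fragment complementation signal reports receptor beta-arrestin coupling in cells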
OPRM1 ag: counter-screen for mouse HTR2A agonists: human mu opioid receptor agonists; U2OS OPRM1 beta-arrestin PathHunter, luminescence; DMSO 0%, DAMGO 9.3 µM 100%; activation, % at 9.3 µM; shares compounds with HTR2A ag; actives 5.3% (n = 2,300); AID 624380;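 active = mean activation above the mean of DMSO-only wells plus 3 SD, cut at about 0.5% in these data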
m5-HT2A ag conf: confirmation of mouse HTR2A serotonin receptor agonists. shares compounds with HTR2A ag. CHO-K1 PathHunter beta-arrestin recruitment, luminescence; DMSO 0%, 30 µM serotonin 100%. activation, % at 7.6 µM. actives 19% (n = 2,300). AID 624381;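 active = mean activation across triplicates above the hit threshold derived in the original primary screen, cut at about 15% in these data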
Large screens that a line does not name were inactive (follow-up assays come after a bar, where shown). Compounds with a hit are over-represented: about 2.2% of the library has one in this group of screens.

Cc1nc2sc(C(c3ccccc3)N3CCN(CCO)CC3)c(O)n2n1 (stereo not given)	HTR2A ag 31.8 | OPRM1 ag inactive | m5-HT2A ag conf inactive
CCCN[C@H]1CCc2nc(N)sc2C1	HTR2A ag 60 | OPRM1 ag inactive | m5-HT2A ag conf 142
O=C(CSc1nc2c(cnn2-c2ccc(F)cc2)c(=O)[nH]1)N1CCCCC1	HTR2A ag 15.2 | OPRM1 ag inactive | m5-HT2A ag conf inactive
Cc1cc(NC(=O)OC(C)(C)C)c(-n2nnnc2C(C(=O)c2ccccc2)N2CCOCC2)cc1C (stereo not given)	none (no result: CCR6 antag, CXCR6 inh, APJ ag, APJ antagonist)
CS(=O)(=O)c1ccc2nc(NC(=O)c3ccc(Cl)cc3)sc2c1	HTR2A ag 18.1 | OPRM1 ag inactive | m5-HT2A ag conf inactive
O=S1(=O)CC(N2CC=CC2)CN1Cc1cn(Cc2ccc(Cl)cc2)nn1 (stereo not given)	none (no result: CCR6 antag, APJ ag, APJ antagonist)
O=C(NCCc1ccc(O)c(O)c1)C1COc2ccccc2O1 (stereo not given)	HTR2A ag 14 | OPRM1 ag inactive | m5-HT2A ag conf 23
Cc1ccc(-c2nnc(Nc3ccc4c(c3)OCO4)c3ccccc23)cc1S(N)(=O)=O	HTR2A ag 15 | OPRM1 ag inactive | m5-HT2A ag conf inactive
O=C(Nc1nc(-c2cccs2)cs1)c1cccc(S(=O)(=O)N2CCCCCC2)c1	none
CC(C)Oc1ccc(CN2CCC2(C)C(=O)Nc2cccc3cccnc23)cc1 (stereo not given)	none (no result: CCR6 antag, APJ ag, APJ antagonist)
O=C(NCCC1=CCCCC1)c1[nH]c(C(F)(F)F)nc1-c1ccccc1	none (no result: CCR6 antag, APJ ag, APJ antagonist)
CC(=O)NCCOc1nc(N(C)C)nc(N2CCOCC2)n1	none
CCN(c1ccccc1)S(=O)(=O)c1ccc2[nH]c(=O)c(=O)[nH]c2c1	none
O=c1n(Cc2ccccc2)c(O)c2n1Cc1ccccc1N=C2c1ccccc1	none (no result: CCR6 antag, APJ ag, APJ antagonist)
CC(/C=N/n1c(-c2ccncc2)n[nH]c1=S)=C\c1ccco1	HTR2A ag 20 | OPRM1 ag inactive | m5-HT2A ag conf inactive
CCN(CC(=O)Nc1ccc(NC(C)=O)cc1)C(=O)CSCC(=O)Nc1ccc(C)cc1	none
CC(C)(C)SC(=O)CC1NS(=O)(=O)OC2CCCCC12 (stereo not given)	HTR2A ag 23.2 | OPRM1 ag inactive | m5-HT2A ag conf inactive
O=C(NC(=S)Nn1cnc2c(cnn2-c2ccccc2)c1=O)c1ccc(Cl)cc1	HTR2A ag 41.7 | OPRM1 ag inactive | m5-HT2A ag conf inactive
CCc1ccc(OC(C)C(=O)N(Cc2ccco2)C2CCS(=O)(=O)C2)cc1 (stereo not given)	HTR2A ag 23 | OPRM1 ag inactive | m5-HT2A ag conf inactive
C=CCN(CC=C)CCOc1cccc2ccccc12	HTR2A ag 14.4 | OPRM1 ag inactive | m5-HT2A ag conf 22.9
Cc1cc2c(cc1C)-n1nnnc1C(N1CCN(c3ccccn3)CC1)C(c1ccc3c(c1)OCO3)=N2 (stereo not given)	none (no result: CCR6 antag, CXCR6 inh, APJ ag, APJ antagonist)
Cc1cccc(NC(NC(=O)Cc2ccccc2)C(Cl)(Cl)Cl)c1 (stereo not given)	none
COC(=O)CSc1nnc([C@H](Cc2ccccc2)NC(=O)OC(C)(C)C)o1	none
Clc1ccc(-c2csc3ncnc(Cl)c23)cc1	none
COc1ccc(-c2cc(C(=O)NC3CCCC3)no2)cc1	HTR2A ag 24.9 | OPRM1 ag inactive | m5-HT2A ag conf inactive
COc1cc(/C=N/NC(=O)Nc2cccc3nsnc23)cc(OC)c1OC	none (no result: APJ ag, APJ antagonist)
COc1ccccc1CNC(=O)c1n[nH]c2ccccc12	HTR2A ag 19.0 | OPRM1 ag inactive | m5-HT2A ag conf inactive
C[C@H](CO)N1C[C@H](C)[C@@H](CN(C)Cc2cccc3c2OCCCO3)OCc2cnnn2CCCC1=O	HTR2A ag 19.0 (no result: CCR6 antag, APJ ag, APJ antagonist) | OPRM1 ag inactive | m5-HT2A ag conf inactive
CN(C(=O)c1ccccc1Cl)c1ccccc1C(=O)NCc1ccccc1	HTR2A ag 35.3 | OPRM1 ag inactive | m5-HT2A ag conf inactive
CC(=O)Nc1ccc(NC(=O)COC(=O)c2cc([N+](=O)[O-])ccc2N2CCOCC2)cc1	none
Cc1ccc(NC(=O)CN(C)C(=O)C2CSC3(C)CCC(=O)N23)cc1 (stereo not given)	none (no result: CCR6 antag, APJ ag, APJ antagonist)
COc1ccc(C2=NN(C(=O)CCC(=O)O)C(c3ccc([N+](=O)[O-])cc3)C2)cc1 (stereo not given)	HTR2A ag 18.9 | OPRM1 ag inactive | m5-HT2A ag conf inactive
COc1ccccc1NC(=O)/C(C#N)=C/c1c(C)nn(-c2ccc(F)cc2)c1Cl	none
CN1[C@@H](Cc2ccccc2)COc2cc(N3CCSCC3)ccc2S1(=O)=O	none (no result: CCR6 antag, APJ ag, APJ antagonist)
CC(C)CCNC(=S)Nc1ccc(Br)cc1	none
NC(=O)c1c(N)sc2c1CCCC2	none
Cc1ccc2nc(-c3cccc(Br)c3)c(Cc3ccccc3C(F)(F)F)n2c1	none (no result: CCR6 antag, APJ ag, APJ antagonist)
COC(=O)c1cc(=O)n(Cc2ccc3c(c2)OCO3)c(=Nc2ccc(F)c(Cl)c2)s1	HTR2A ag 14.5, EBI2 block 63.9 | OPRM1 ag inactive | m5-HT2A ag conf inactive
Cc1ccc(S(=O)(=O)CCC(=O)OCC(=O)N(C)c2ccccc2)cc1	none (no result: APJ ag, APJ antagonist)
CC12CC3CC(C)(C1)CC(C(O)CN1CCOCC1)(C3)C2 (stereo not given)	HTR2A ag 16.0 | OPRM1 ag inactive | m5-HT2A ag conf inactive
Cc1cn([C@H]2C[C@H](O)[C@@H](CNCc3ccc(-c4cc(Cl)ccc4C(F)(F)F)o3)O2)c(=O)[nH]c1=O	none (no result: CCR6 antag, APJ ag, APJ antagonist)
Cc1ccc(S(=O)(=O)NCCN(CCNS(=O)(=O)c2ccc(C)cc2)S(C)(=O)=O)cc1	HTR2A ag 24.2 | OPRM1 ag inactive | m5-HT2A ag conf inactive
COc1cc(OC)nc(NC(=O)CS(=O)(=O)c2ccccc2)n1	HTR2A ag 16 | OPRM1 ag inactive | m5-HT2A ag conf inactive
Cc1ccnc(NS(=O)(=O)c2ccc(NC(=O)c3snnc3C)cc2)n1	HTR2A ag 15 | OPRM1 ag inactive | m5-HT2A ag conf inactive
COCC(=O)Nc1cc([N+](=O)[O-])ccc1OC	HTR2A ag 44 | OPRM1 ag inactive | m5-HT2A ag conf inactive
Nc1cc(=O)[nH]c(SCc2csc(-c3ccccc3)n2)n1	HTR2A ag 18.8 | OPRM1 ag inactive | m5-HT2A ag conf inactive
Cc1nn(C)c(C(=O)Nc2ccn(C34CC5CC(CC(C5)C3)C4)n2)c1[N+](=O)[O-]	HTR2A ag 15.1 | OPRM1 ag inactive | m5-HT2A ag conf inactive

Source: PubChem (several laboratories)
